From ChEMBL document CHEMBL3352788, “Characterization of selective exosite-binding inhibitors of matrix metalloproteinase 13 that prevent articular cartilage degradation in vitro” (J Med Chem, 2014)
pIC50: −log10 of the molar value.

Experiments:
Caspase-5 (Homo sapiens) = target: T1, Caspase-5 (Homo sapiens) (UniProt P51878); assay: Inhibition of recombinant human caspase 5 using LEHDGP substrate at up to 20 uM after 3 hrs
T1 sequence (whole entry): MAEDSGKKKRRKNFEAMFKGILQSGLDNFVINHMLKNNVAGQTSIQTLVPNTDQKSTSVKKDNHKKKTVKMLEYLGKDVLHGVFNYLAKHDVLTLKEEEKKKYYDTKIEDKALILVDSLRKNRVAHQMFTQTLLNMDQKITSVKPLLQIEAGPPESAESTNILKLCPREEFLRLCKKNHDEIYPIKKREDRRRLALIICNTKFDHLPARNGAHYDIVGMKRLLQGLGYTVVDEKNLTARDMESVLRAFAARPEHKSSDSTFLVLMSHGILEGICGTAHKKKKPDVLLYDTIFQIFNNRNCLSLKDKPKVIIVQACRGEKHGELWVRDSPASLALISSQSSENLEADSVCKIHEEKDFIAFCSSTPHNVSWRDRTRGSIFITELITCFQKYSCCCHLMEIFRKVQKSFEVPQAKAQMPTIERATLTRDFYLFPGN
In short: (§1)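 Outsourced microfluidic protease panel. Compound was preincubated with each protease for 30 min at 25 °C, then peptide substrate was added for 3 h at 25 °C and quenched with SDS/EDTA/iodoacetate. Substrate-to-product conversion was measured on LabChip. Compounds were tested singly in a 12-point 3-fold dilution series, top 20 μM (5 μM for two reference compounds).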

[1] = target: Matrix metalloproteinase-9 (Homo sapiens) (UniProt P14780); assay: Inhibition of recombinant human MMP-9 using GRIGFL substrate up to 20 uM; in short: as §1
[2] = target: 72 kDa type IV collagenase (Homo sapiens) (UniProt P08253); assay: Inhibition of recombinant human MMP-2 using GRIGFL substrate up to 20 uM; in short: as §1
Caspase-2 (Homo sapiens) = target: T2, Caspase-2 (Homo sapiens) (UniProt P42575); assay: Inhibition of recombinant human caspase 2 using DEVDAA substrate at up to 20 uM after 3 hrs; in short: as §1
T2 sequence (whole entry): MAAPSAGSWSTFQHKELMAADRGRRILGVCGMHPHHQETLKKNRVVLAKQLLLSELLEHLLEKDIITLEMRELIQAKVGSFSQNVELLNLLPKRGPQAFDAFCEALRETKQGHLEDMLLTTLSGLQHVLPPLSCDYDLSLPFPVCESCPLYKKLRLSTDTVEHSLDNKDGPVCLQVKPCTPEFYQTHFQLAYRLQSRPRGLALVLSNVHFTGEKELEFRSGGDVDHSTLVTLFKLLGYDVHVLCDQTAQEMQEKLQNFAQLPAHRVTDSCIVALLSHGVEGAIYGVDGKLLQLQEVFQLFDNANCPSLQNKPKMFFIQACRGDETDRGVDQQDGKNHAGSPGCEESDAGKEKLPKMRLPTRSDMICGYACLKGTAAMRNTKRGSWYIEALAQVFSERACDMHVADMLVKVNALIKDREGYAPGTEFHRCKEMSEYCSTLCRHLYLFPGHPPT

[3] = target: Angiotensin-converting enzyme (Homo sapiens) (UniProt P12821); assay: Inhibition of recombinant human ACE using RPFNYLAK substrate up to 20 uM; in short: as §1
[4] = target: Cathepsin D (Homo sapiens) (UniProt P07339); assay: Inhibition of recombinant human cathepsin D using EVNLDAEFRK substrate at up to 20 uM after 3 hrs; in short: as §1
[5] = target: Coagulation factor X (Homo sapiens) (UniProt P00742); assay: Inhibition of recombinant human factor 10a using ALPRTMFIQ substrate at up to 20 uM after 3 hrs
In short: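 Each protease was preincubated 30 min at 25 °C with compound in its assay buffer. Peptide substrate was then added and the reaction ran 3 h at 25 °C before quenching with SDS/EDTA/iodoacetate. Substrate-to-product conversion (%) was read by microfluidic electrophoresis. Compounds were tested in singlicate as 12-point 3-fold dilutions from 20 μM to 0.1 nM. IC50 was taken as the concentration giving 50% of no-compound control activity.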

Caspase-1 (Homo sapiens) = target: T3, Caspase-1 (Homo sapiens) (UniProt P29466); assay: Inhibition of recombinant human caspase 1 using WEHDGPKR substrate at up to 20 uM after 3 hrs; in short: as §1
T3 sequence (whole entry): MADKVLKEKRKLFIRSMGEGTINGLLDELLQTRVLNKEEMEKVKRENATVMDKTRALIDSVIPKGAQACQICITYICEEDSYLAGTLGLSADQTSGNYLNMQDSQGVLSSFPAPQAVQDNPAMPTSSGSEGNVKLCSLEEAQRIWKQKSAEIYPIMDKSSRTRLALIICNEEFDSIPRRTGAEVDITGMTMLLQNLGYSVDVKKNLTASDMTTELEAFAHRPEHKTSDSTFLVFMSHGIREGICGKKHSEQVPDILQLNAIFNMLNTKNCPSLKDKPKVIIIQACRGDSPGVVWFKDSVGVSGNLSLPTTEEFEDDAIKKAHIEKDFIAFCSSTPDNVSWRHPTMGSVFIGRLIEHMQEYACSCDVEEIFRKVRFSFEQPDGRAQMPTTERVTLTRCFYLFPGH

[6] = target: Macrophage metalloelastase (Homo sapiens) (UniProt P39900); assay: Inhibition of recombinant human MMP-12 using GRIGFL substrate up to 20 uM; in short: as §1
Cytochrome P450 2C9 = Cytochrome P450 2C9 (Homo sapiens, UniProt P11712); assay: Inhibition of CYP2C9 (unknown origin) using diclofenac substrate; type: ADME
In short: (§2)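 Human liver microsomes with probe substrate and an NADPH-regenerating system in 0.1 M potassium phosphate pH 7.4 at 37 °C, run in duplicate. Inhibitor at 0–20 μM (0–2.5 μM for one compound), eight concentrations. Reactions were stopped with acetonitrile/formic acid containing isotope-labelled internal standard, and metabolite area ratios were compared with and without inhibitor. IC50 was taken by linear interpolation between bracketing concentrations.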

Cytochrome P450 2B6 = target: T4, Cytochrome P450 2B6 (Homo sapiens, UniProt P20813); assay: Inhibition of CYP2B6 (unknown origin) using bupropion substrate; type: ADME; in short: as §2
T4 sequence (P20813 whole entry): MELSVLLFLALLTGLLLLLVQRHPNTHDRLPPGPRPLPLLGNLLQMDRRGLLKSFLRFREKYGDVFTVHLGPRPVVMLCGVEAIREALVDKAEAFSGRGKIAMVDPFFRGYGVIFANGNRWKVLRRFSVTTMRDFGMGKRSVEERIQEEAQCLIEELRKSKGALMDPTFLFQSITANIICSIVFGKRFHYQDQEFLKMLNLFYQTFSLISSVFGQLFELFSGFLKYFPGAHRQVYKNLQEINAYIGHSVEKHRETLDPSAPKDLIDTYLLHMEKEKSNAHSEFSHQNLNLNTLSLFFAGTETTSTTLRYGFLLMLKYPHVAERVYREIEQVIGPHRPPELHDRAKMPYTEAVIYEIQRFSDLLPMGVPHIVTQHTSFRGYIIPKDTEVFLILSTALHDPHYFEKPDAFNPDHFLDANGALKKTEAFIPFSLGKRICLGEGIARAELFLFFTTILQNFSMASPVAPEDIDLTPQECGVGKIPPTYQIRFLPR

Cytochrome P450 2C19 = Cytochrome P450 2C19 (Homo sapiens, UniProt P33261); assay: Inhibition of CYP2C19 (unknown origin) using (S)-mephentoin substrate; type: ADME; in short: as §2
Sequence of Cytochrome P450 2C19 (P33261 whole entry): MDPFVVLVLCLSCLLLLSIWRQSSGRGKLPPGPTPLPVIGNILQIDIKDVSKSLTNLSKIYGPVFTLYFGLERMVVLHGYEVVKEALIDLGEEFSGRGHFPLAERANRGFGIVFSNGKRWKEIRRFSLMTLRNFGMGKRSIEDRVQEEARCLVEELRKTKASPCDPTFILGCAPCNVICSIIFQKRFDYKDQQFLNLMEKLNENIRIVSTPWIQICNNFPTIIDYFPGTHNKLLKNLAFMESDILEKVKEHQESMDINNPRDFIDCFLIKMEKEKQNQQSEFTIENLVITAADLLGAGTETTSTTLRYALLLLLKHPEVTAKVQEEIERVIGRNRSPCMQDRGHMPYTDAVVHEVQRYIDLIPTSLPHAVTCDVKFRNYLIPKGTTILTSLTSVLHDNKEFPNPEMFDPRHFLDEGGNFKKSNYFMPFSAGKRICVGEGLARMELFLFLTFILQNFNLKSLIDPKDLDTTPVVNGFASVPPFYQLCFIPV

Sequence of 72 kDa type IV collagenase (Homo sapiens) (P08253 110-660 limits assumed): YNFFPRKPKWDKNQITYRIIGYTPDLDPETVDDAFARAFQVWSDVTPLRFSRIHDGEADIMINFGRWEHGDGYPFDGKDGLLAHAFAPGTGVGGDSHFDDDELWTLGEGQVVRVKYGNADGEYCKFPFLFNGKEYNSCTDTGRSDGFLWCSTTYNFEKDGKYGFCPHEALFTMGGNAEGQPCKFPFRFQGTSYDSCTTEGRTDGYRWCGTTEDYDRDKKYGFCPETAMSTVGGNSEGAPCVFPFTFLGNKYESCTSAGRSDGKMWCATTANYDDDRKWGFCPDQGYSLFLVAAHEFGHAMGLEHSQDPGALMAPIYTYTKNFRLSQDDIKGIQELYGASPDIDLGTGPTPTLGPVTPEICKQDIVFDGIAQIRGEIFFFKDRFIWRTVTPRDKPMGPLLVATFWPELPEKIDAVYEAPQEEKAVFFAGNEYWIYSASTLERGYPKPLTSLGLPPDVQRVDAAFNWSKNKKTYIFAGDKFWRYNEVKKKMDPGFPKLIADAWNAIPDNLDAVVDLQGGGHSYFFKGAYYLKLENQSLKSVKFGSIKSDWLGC
Sequence of Coagulation factor X (Homo sapiens) (P00742 41-179 limits assumed): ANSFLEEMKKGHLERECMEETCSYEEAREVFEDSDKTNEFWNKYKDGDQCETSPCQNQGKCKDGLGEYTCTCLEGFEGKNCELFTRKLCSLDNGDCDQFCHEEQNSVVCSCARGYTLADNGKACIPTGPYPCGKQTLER
Sequence of Coagulation factor X (Homo sapiens) (P00742 235-488 limits assumed): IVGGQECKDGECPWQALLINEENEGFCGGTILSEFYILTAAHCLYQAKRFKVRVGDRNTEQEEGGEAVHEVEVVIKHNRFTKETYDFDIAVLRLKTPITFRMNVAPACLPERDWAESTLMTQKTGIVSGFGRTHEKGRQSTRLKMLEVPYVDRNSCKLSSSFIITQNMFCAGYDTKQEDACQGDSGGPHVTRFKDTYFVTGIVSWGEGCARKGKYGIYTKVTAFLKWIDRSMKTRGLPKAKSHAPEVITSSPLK
Sequence of Angiotensin-converting enzyme (Homo sapiens) (P12821 whole entry): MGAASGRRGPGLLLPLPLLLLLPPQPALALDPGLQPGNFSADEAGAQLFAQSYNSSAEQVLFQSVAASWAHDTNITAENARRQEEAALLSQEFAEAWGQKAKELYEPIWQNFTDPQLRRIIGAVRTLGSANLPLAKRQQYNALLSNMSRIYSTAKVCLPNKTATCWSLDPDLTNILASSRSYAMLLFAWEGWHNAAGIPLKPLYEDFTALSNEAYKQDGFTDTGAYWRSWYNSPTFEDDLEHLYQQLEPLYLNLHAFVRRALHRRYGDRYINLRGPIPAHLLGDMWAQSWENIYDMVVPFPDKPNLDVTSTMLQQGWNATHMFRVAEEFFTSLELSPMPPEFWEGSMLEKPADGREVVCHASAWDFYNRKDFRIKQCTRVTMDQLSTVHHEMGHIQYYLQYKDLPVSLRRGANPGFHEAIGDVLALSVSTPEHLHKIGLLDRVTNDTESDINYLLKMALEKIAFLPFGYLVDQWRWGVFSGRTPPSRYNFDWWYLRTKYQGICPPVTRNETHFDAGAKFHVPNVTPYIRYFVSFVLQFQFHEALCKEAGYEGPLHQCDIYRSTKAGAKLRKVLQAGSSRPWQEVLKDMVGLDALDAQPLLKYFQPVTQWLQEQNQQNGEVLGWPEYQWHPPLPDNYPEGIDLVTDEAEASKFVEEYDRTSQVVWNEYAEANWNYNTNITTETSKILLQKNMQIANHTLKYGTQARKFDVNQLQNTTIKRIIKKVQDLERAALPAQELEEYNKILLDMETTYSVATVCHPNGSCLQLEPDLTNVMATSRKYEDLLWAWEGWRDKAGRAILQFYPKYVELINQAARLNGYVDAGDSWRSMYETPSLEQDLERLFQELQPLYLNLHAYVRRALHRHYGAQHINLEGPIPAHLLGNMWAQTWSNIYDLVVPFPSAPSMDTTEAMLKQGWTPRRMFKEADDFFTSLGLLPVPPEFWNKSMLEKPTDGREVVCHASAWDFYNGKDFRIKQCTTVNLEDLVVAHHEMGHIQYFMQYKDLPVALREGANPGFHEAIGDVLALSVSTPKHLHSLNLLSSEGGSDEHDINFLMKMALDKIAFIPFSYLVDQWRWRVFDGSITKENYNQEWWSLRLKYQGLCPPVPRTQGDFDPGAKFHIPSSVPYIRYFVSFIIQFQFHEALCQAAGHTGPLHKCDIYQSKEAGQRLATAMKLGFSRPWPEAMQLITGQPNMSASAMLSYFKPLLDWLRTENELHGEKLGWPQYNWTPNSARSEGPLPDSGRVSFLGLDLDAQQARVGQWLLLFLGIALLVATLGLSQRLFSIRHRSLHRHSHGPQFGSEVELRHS
Sequence of Macrophage metalloelastase (Homo sapiens) (P39900 106-470 limits assumed): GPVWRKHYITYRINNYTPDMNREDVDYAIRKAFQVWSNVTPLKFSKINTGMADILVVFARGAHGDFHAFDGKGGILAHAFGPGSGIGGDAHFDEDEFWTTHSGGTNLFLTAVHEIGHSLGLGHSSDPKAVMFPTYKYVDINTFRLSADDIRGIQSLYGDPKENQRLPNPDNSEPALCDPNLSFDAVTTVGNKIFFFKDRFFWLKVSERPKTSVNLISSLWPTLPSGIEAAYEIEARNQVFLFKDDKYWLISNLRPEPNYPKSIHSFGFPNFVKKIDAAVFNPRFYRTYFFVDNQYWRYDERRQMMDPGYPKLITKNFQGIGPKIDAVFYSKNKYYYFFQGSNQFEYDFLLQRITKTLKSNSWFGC
Sequence of Cytochrome P450 2C9 (P11712 whole entry): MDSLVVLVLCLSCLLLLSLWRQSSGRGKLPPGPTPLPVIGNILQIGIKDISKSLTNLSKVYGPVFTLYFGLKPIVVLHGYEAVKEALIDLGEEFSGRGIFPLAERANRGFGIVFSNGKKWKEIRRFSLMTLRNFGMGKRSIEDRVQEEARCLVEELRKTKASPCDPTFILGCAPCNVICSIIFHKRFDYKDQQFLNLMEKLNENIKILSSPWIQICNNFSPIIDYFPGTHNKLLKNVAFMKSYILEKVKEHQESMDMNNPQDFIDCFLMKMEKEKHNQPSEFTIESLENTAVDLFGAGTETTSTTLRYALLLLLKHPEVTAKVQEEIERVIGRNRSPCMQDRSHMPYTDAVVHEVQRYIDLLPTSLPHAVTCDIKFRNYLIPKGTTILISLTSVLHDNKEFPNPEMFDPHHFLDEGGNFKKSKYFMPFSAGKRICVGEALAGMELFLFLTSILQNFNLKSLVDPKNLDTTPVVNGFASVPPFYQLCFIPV
Sequence of Matrix metalloproteinase-9 (Homo sapiens) (P14780 whole entry): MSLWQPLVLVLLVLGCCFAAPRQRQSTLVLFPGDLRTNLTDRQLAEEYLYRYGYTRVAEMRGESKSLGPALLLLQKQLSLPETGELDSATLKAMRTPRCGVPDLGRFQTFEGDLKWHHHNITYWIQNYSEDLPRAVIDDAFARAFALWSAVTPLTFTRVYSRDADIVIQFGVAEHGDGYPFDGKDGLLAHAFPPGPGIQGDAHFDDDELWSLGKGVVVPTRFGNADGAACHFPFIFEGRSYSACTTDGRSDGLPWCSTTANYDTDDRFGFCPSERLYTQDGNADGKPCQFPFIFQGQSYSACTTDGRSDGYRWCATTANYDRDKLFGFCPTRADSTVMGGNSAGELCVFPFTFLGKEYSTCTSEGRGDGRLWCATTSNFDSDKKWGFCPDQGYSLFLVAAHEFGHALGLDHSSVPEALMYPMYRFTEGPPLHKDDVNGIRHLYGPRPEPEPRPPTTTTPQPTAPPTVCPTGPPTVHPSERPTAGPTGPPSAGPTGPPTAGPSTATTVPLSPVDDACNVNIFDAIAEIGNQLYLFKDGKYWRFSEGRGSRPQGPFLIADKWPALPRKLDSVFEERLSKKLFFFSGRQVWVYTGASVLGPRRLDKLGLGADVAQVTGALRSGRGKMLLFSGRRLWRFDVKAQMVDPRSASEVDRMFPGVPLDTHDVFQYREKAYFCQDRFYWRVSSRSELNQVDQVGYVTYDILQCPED
Sequence of Cathepsin D (Homo sapiens) (P07339 65-162 limits assumed): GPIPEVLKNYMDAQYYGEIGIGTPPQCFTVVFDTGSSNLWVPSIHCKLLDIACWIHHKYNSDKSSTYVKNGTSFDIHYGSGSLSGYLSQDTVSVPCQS
Sequence of Cathepsin D (Homo sapiens) (P07339 169-412 limits assumed): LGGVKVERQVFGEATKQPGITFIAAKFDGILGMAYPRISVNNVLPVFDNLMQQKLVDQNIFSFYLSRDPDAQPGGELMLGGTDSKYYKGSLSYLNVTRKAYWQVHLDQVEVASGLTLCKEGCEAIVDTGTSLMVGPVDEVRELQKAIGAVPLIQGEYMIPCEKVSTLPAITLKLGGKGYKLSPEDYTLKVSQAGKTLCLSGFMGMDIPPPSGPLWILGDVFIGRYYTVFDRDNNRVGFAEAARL

| SMILES | inhibition (Caspase-5 (Homo sapiens)) | inhibition [1] | inhibition [2] | inhibition (Caspase-2 (Homo sapiens)) | inhibition [3] | inhibition [4] | inhibition [5] | inhibition (Caspase-1 (Homo sapiens)) | inhibition [6] | pIC50 (Cytochrome P450 2C9) | pIC50 (Cytochrome P450 2B6) | pIC50 (Cytochrome P450 2C19) |
| --- | --- | --- | --- | --- | --- | --- | --- | --- | --- | --- | --- | --- |
| Cc1ccc(CSc2nc(O)c3c(n2)CCC3)cc1 | > 10% | > 10% | > 10% | < 10% | > 10% | < 10% | < 10% | < 10% | > 10% | – | – | – |
| Cc1cc(CNC(=O)c2cc(C(=O)NCc3ccc(F)c(C)c3)ncn2)ccc1F | – | – | – | – | – | – | – | – | – | < 4.70 | < 4.70 | < 4.70 |
| COC(=O)c1ccc(CSc2nc3c(c(=O)[nH]2)CCC3)cc1 | < 10% | > 10% | > 10% | < 10% | > 10% | < 10% | < 10% | < 10% | > 10% | < 4.70 | < 4.70 | < 4.70 |
| Oc1nc(SCc2ccc(Cl)cc2)nc2c1CCC2 | < 10% | > 10% | > 10% | < 10% | > 10% | < 10% | < 10% | < 10% | > 10% | 4.72 | < 4.70 | 5.19 |
| Cn1c(=O)n(Cc2ccc(C(=O)O)cc2)c(=O)c2cc(C#CCc3ccccc3)ccc21 | – | – | – | – | – | – | – | – | – | < 5.60 | < 5.60 | < 5.60 |
